Paper PMC4452166 (Cancer Science, 2015)

Assays:
[1] = test system: AGS cells; experiment: MTT cytotoxicity assay, AGS; assay type: cell-based, human; conditions: for IC50: read-out: IC50 (cytotoxicity), 48 h
Outline: (§1)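 Human epithelia-derived lines grown in 10% FBS media at 37°C, 5% CO2: FLC-4 in DMEM/F12, MCF7 in Eagle's MEM + 10 μg/mL insulin, HCT116 in McCoy's 5A, AGS/HEK293 in DMEM, TE4 in RPMI. Cells seeded 24 h before test compound, then exposed 48 h at 37°C. MTT 4 h; overnight solubilisation (DMF/acetic acid/HCl/SDS); OD 570 nm. n = 3. IC20 reported as maximum tolerated concentration.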

[2] = test system: MCF7 cells; experiment: MTT cytotoxicity assay, MCF7; assay type: cell-based, human; conditions: for IC50: read-out: IC50 (cytotoxicity), MCF7, 48 h
Outline: as §1

[3] = test system: HL-60 cells; experiment: MTT cytotoxicity assay, HL-60; assay type: cell-based, human; conditions: read-out: IC50 (cytotoxicity), HL-60, 48 h
Outline: (§2)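 Leukemia lines kept in RPMI medium with 10% FBS and antibiotics, 37°C, 5% CO2. Cells plated directly with test compound and incubated 48 h at 37°C. MTT added for 4 h; formazan dissolved overnight at room temperature in extraction solution (40% dimethylformamide, 2% acetic acid, 0.03 M HCl, 20% SDS); OD 570 nm. Means ± SD, n = 3.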

[4] = test system: HUT78 cells; experiment: MTT cytotoxicity assay, HUT78; assay type: cell-based, human; conditions: read-out: IC50 (cytotoxicity), HUT78, 48 h
Outline: as §2

[5] = test system: TE4 cells; experiment: MTT cytotoxicity assay, TE4; assay type: cell-based, human; conditions: for IC50: read-out: IC50 (cytotoxicity), TE4, 48 h
Outline: as §1

[6] = test system: HCT116 cells; experiment: MTT cytotoxicity assay, HCT116; assay type: cell-based, human; conditions: for IC50: read-out: IC50 (cytotoxicity), HCT116, 48 h
Outline: as §1

[7] = test system: PEER cells; experiment: MTT cytotoxicity assay, PEER; assay type: cell-based, human; conditions: read-out: IC50 (cytotoxicity), 48 h
Outline: as §2

[8] = test system: Jurkat cells; experiment: Jurkat xenograft model in SCID mice; assay type: in vivo; conditions: for tumor weight vs vehicle: day 35 after inoculation; for Survival: tumor-bearing SCID mice
Outline: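 Six-week-old female SCID mice inoculated s.c. with 5 × 10^7 Jurkat cells. From day 20, mice received saline vehicle, test compound 13 mg/kg (13 μmol/kg) or CdCl2 3 mg/kg (13 μmol/kg) i.p. three times weekly for 2 weeks, n = 5 per group. Body weight and tumor size taken three times weekly; volume = long × short² × 1/2. Killed on day 35; tumors, liver, kidney, spleen and lung weighed. Student's t-test.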

[9] = test system: Jurkat cells; experiment: MTT cytotoxicity assay, Jurkat; assay type: cell-based, human; conditions: read-out: IC50 (cytotoxicity), 48 h
Outline: as §2

[10] = test system: JKT-beta-del cells; experiment: MTT cytotoxicity assay, JKT-beta-del; assay type: cell-based, human; conditions: read-out: IC50 (cytotoxicity), 48 h
Outline: as §2

[11] = test system: FLC-4 cells; experiment: MTT cytotoxicity assay, FLC-4; assay type: cell-based, human; conditions: for IC50: read-out: IC50 (cytotoxicity), FLC-4, 48 h
Outline: as §1

[12] = test system: HPB-ALL cells; experiment: MTT cytotoxicity assay, HPB-ALL; assay type: cell-based, human; conditions: read-out: IC50 (cytotoxicity), 48 h
Outline: as §2

[13] = test system: low TC4ATS-Cd-sensitive leukemia cell lines and epithelia-derived cell lines except for HEK293; assay type: cell-based, human; conditions: 50 μM, 24 h, western blot
[14] = test system: HPB-ALL cells; experiment: Western blot of activated caspase-3 and cleaved PARP, HPB-ALL; assay type: cell-based, human; conditions: 50 μM, 24 h
Outline: (§3)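 Leukemia cells treated with test compound for 24 h. Equal protein run on reducing SDS-PAGE and transferred to PVDF. Blocked in 1% skim milk; probed for activated caspase-3, cleaved PARP and β-actin; peroxidase secondary antibody; ECL detection.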

[15] = test system: HEK293 cells; experiment: MTT cytotoxicity assay, HEK293; assay type: cell-based, human; conditions: for IC50: read-out: IC50 (cytotoxicity), HEK293, 48 h
Outline: as §1

[16] = test system: Jurkat cells; experiment: Lactate dehydrogenase; assay type: cell-based, human; conditions: 48 h
[17] = test system: caspase-3 in Jurkat cells; experiment: Caspase-3 activity assay with fluorogenic substrate in cell lysates; assay type: cell-based, human; conditions: Ac-DEVD-MCA substrate
[18] = test system: Jurkat cells; experiment: Western blot of activated caspase-3 and cleaved PARP, Jurkat; assay type: cell-based, human; conditions: 24 h
Outline: as §3

[19] = in vivo; cited from earlier work
[20] = 13 μmol/kg i.p. three times weekly for 2 weeks

Row | Molecule | IC50 [1] | IC50 [2] | IC50 [3] | IC50 [4] | IC50 [5] | IC50 [6] | IC50 [7] | renal atrophy (relative kidney weight) [8, 20] | tumor weight vs vehicle [8, 20] | Survival [8, 20] | IC50 [9] | IC50 [10] | IC50 [11] | IC50 [12] | apoptotic events (caspase-3 activation, PARP cleavage) [13] | caspase-3 activation and cleavage of PARP [14] | IC50 [15] | also measured
1 | [Cl][Cd][Cl] [CdCl2, Cadmium chloride, reference compound] | 60 µM | 36 µM | 27 µM | 25 µM | 129 µM | 47 µM | 28 µM | notably induced renal atrophy | non-significant decrease | 3/5 | 6.5 µM | 30 µM | 106 µM | 9.8 µM | not elicited | induced | 1.9 µM | –
2 | cadmium-coordinated thiacalix[4]arene tetrasulfate [TC4ATS-Cd] | 947 µM | 2210 µM | 81 µM | 35 µM | 2130 µM | 1500 µM | 144 µM | no significant atrophy | significantly lower | 5/5 | 6.9 µM | 275 µM | 2450 µM | 17 µM | not elicited | induced | 15 µM | IC20 ([1]; read-out: maximum tolerated concentration (=IC20 value), 48 h): 505 µM; IC20 ([2]; read-out: maximum tolerated concentration (=IC20 value), MCF7, 48 h): 1330 µM; IC20 ([5]; read-out: maximum tolerated concentration (=IC20 value), TE4, 48 h): 454 µM; LDH release [16]: increased LDH release from Jurkat cells in a dose-dependent manner; IC20 ([6]; read-out: maximum tolerated concentration (=IC20 value), HCT116, 48 h): 280 µM; body weight changes vs vehicle [8, 20]: no significant difference; tumor growth of Jurkat cells ([8]; 13 mg/kg, xenograft model in mice): significantly suppressed; IC20 ([11]; read-out: maximum tolerated concentration (=IC20 value), FLC-4, 48 h): 667 µM; caspase-3 proteolytic activity [17]: increased its proteolytic activity; IC20 ([15]; read-out: maximum tolerated concentration (=IC20 value), HEK293, 48 h): 6.8 µM; cleavage of PARP [18]: consistently and markedly upregulated; levels of activated caspase-3 protein [18]: upregulated
3 | O=S(=O)(O)c1cc2c(O)c(c1)Cc1cc(S(=O)(=O)O)cc(c1O)Cc1cc(S(=O)(=O)O)cc(c1O)Cc1cc(S(=O)(=O)O)cc(c1O)C2 [C4ATS, p-tetrasulfonated calix[4]arene] | – | – | – | – | – | – | – | – | – | – | – | – | – | – | – | – | – | dose without toxic effects, acute toxicity [19]: ≥ 100 mg/kg
